The assay concerns the target Voltage-gated inwardly rectifying potassium channel KCNH2 (Homo sapiens) (UniProt Q12809). Put plainly: KCNH2 channel binding inhibition – biochemical, radiometric, counter-screen for OPRK1 antagonist project, late-stage follow-up (AID 652075). To be noted: hERG radioligand binding displacement, CEREP; at 10 µM; stronger effect = higher value. In a few lines: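 System: hERG radioligand binding; Repeats: duplicate; Controls: excess unlabelled ligand for nonspecific binding; Signal: radioligand binding; Dosing: 10 µM single dose; Probe or stimulus: radiolabelled ligand, excess unlabelled ligand for nonspecific binding; Read-out: % inhibition of control specific binding.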
Background: Counterscreens check selectivity or assay interference.

From PubChem BioAssay AID652075 (The Scripps Research Institute Molecular Screening Center, 2013) come the findings set out here.

Molecules are shown by their SMILES. Activity calls are given as the source filed them.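 The calls were made as follows: active = hERG binding inhibition of 50% or more, or stimulation of 50% or more, shown as inhibition of -50% or lower; inactive = the rest.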

Sequence of Voltage-gated inwardly rectifying potassium channel KCNH2 (Homo sapiens) (Q12809 whole entry, looked up): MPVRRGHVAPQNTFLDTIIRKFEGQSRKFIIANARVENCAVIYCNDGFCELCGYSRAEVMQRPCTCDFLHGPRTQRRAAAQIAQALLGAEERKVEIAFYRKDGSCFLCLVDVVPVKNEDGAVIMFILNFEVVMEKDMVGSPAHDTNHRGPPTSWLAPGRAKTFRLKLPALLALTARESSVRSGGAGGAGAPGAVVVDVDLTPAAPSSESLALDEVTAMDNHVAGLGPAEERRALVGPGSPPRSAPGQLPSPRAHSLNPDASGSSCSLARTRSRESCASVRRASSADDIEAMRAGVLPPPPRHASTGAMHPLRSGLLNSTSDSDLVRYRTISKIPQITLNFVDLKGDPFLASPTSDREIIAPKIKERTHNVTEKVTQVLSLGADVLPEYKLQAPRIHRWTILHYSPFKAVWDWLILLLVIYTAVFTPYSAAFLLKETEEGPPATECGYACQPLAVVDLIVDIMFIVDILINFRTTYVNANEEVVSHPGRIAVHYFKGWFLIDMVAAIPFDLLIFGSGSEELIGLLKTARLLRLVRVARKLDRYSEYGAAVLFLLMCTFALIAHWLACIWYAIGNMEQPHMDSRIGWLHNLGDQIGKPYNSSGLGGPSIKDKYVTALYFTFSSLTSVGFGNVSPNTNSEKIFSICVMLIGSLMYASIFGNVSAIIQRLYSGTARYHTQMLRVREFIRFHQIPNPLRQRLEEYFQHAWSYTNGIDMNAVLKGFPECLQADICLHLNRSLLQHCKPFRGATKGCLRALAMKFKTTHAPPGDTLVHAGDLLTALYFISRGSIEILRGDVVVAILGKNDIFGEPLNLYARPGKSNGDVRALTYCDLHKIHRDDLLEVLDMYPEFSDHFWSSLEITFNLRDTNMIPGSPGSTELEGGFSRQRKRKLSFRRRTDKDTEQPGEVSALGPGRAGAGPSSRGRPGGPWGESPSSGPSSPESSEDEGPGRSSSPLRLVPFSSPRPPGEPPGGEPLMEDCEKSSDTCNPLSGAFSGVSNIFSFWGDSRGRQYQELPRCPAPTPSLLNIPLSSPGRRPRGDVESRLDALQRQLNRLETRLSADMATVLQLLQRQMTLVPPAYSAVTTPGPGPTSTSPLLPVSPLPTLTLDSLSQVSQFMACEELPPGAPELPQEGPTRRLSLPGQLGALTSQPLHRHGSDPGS

With `COC(=O)c1cc(Br)cnc1N1CCC(NC2CCCCC2)C(O)C1` (stereo unspecified), the inhibition (commonly the drop in the measured response relative to a control, in per cent) was 39.3% (inactive).
